Assays:
[1] = molecular target: Potassium-transporting ATPase (Sus scrofa, UniProt P19156); assay: Inhibition of K+ stimulated gastric ATPase activity; format: tissue-based, Stomach
Outline: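 K+-stimulated ATPase activity measured in a lyophilized gastric vesicle preparation at pH 7; enzyme concentration estimated at around 2 nM from 32P-ATP binding.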

Canis familiaris [2] = assay: % inhibition of Histamine-stimulated gastric acid secretion in Heidenhain pouch dog 1 uM/kg, on iv administration of the compound.; format: functional, Canis lupus familiaris, Stomach
Canis familiaris [3] = assay: % inhibition of Histamine-stimulated gastric acid secretion in Heidenhain pouch dog 4 uM/kg, on peroral administration of the compound.; format: functional, Canis lupus familiaris, Stomach
Outline: (§1)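 Heidenhain pouch dogs with histamine-stimulated acid secretion; compound given orally as a dry powder in a hard gelatin capsule; inhibition of acid secretion measured.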

[4] = molecular target: T1, Potassium-transporting ATPase (Rattus norvegicus) (UniProt P09626+P18598); assay: Inhibition of pentagastrin stimulated gastric acid secretion in anesthetized rat 10 uM/kg, on iv administration of the compound.; format: functional, organism-based; details: Stomach
Outline: (§2)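 Anaesthetized rat with lumen-perfused stomach; acid secretion induced by pentagastrin; compound given intravenously; inhibition of acid output recorded.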

[5] = molecular target: T1, Potassium-transporting ATPase (Rattus norvegicus); assay: Inhibition of pentagastrin stimulated gastric acid secretion in anesthetized rat at 10 uM/kg; format: functional; details: Stomach; 10 umol/kg; outline: as §2
Rattus norvegicus [6] = assay: Inhibition of pentagastrin stimulated gastric acid secretion in anesthetized rat on 10 uM/kg, iv administration of the compound.; format: functional, Stomach; outline: as §2
Canis familiaris [7] = assay: Histamine-stimulated gastric acid secretion in Heidenhain pouch dog at 1uM/Kg, on iv administration of the compound; format: functional, Canis lupus familiaris, Stomach
Canis familiaris [8] = assay: Histamine-stimulated gastric acid secretion in Heidenhain pouch dog at 4uM/Kg, on oral administration of the compound
Rattus norvegicus [9] = assay: Inhibition of pentagastrin stimulated gastric acid secretion in anesthetized rat on iv administration of the compound.; format: functional; details: Stomach; outline: as §2
Rattus norvegicus [10] = assay: Inhibition of pentagastrin stimulated gastric acid secretion in anesthetized rat at 10 uM/kg, on iv administration of the compound.; format: functional, Stomach; outline: as §2
Canis familiaris [11] = assay: % inhibition of Histamine-stimulated gastric acid secretion in Heidenhain pouch dog at1uM/kg, on iv administration of the compound.; format: functional, Canis lupus familiaris, Stomach
Canis familiaris [12] = assay: % inhibition of Histamine-stimulated gastric acid secretion in Heidenhain pouch dog at 4 uM/kg, on peroral administration of the compound.; format: functional, Canis lupus familiaris, Stomach; outline: as §1
[13] = molecular target: Potassium-transporting ATPase (Sus scrofa) (UniProt P18434+P19156); assay: Inhibition of K+ stimulated gastric ATPase activity at 100 uM[…]; format: tissue-based; details: Stomach

Potassium-transporting ATPase, sequence (P18434 whole entry): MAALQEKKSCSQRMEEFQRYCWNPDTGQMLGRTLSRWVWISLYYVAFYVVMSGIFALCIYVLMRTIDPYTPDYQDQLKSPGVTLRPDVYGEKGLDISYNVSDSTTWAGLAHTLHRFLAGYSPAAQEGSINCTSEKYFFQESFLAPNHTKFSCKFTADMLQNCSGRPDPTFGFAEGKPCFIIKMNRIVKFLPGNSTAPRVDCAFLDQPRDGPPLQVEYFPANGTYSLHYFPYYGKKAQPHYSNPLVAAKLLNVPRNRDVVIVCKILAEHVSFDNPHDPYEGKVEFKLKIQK
Potassium-transporting ATPase, sequence (P19156 whole entry): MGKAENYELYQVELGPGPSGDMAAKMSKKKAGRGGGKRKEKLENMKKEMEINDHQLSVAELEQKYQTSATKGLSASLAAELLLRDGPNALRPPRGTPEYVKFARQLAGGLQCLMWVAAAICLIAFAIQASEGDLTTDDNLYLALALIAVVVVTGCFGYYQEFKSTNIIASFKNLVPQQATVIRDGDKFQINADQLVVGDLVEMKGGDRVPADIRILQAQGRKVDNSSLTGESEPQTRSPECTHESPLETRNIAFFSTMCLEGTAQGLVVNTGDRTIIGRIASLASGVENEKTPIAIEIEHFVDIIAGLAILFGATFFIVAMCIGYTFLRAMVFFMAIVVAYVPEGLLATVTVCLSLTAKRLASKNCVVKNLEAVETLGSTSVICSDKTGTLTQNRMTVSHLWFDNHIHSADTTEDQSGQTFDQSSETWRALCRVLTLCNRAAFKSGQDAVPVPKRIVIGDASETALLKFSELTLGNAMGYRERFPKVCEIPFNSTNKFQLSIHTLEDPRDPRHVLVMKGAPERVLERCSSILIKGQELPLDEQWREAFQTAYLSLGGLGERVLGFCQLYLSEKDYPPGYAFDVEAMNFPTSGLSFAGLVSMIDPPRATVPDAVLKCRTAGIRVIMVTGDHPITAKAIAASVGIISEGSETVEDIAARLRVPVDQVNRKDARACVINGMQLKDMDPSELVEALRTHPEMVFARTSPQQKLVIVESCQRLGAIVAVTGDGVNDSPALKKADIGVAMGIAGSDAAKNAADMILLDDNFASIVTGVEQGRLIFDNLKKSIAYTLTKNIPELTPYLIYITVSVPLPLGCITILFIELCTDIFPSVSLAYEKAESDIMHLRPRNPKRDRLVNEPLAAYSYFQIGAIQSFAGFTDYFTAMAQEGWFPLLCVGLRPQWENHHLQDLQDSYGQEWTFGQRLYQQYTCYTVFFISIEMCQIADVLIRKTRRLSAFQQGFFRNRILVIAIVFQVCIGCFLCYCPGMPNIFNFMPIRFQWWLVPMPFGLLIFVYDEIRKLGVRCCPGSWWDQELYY

SMILES | IC50 [1] [nM] | further results
COc1cccc2c(N(C)c3ccccc3)nc(Nc3ccc(F)cc3C)nc12 | 32 | Inhibition (Canis familiaris [2]): 96%; Inhibition (Canis familiaris [3]): 32%; inhibition [4]: 94%
Cc1ccccc1Nc1nc(NCCc2ccccc2)nc2ccccc12 | 810 | inhibition [5]: 31%
Cc1ccccc1Nc1nc(N2CCCC2)nc2ccccc12 | 2260 | inhibition [5]: 17%
COc1cccc2c(Nc3ccccc3C)nc(N(C)c3ccccc3)nc12 | 590 | inhibition [5]: 37%
CNc1nc2c(C)cccc2c2c1CCN2c1ccccc1C | 180 | –
COc1cccc2c(N(C)c3ccccc3)nc(N)nc12 | 1200 | inhibition [5]: 13%
CNc1nc(Nc2ccccc2C)c2cccc(OC)c2n1 | 640 | inhibition [5]: 19%
Cc1ccccc1Nc1nc(N(C)c2ccccc2)c2cccc(OCCO)c2n1 | 35 | Inhibition (Canis familiaris [2]): 73%; Inhibition (Canis familiaris [3]): 8%; inhibition [4]: 93%
Cc1cc(Cl)ccc1Nc1nc(N(C)c2ccccc2)c2ccccc2n1 | 41 | inhibition [4]: 31%
CCOC(=O)COc1cccc2c(N(C)c3ccccc3)nc(Nc3ccc(F)cc3C)nc12 | 130 | Inhibition (Rattus norvegicus [6]): 39%
Cc1cc(F)ccc1Nc1nc(N(C)c2ccccc2)c2cc(OCCCN3CCOCC3)ccc2n1 | 370 | inhibition [4]: 5%
Cc1ccccc1Nc1nc(N(C)c2ccccc2)c2cccc(OCCCN(C)C)c2n1 | 21 | Inhibition (Canis familiaris [2]): 18%; Inhibition (Canis familiaris [3]): 25%; inhibition [4]: 49%
COc1cccc2c(Nc3ccccc3C)nc(NCc3nccs3)nc12 | 3800 | inhibition [5]: 33%
Cc1cc(F)ccc1Nc1nc(N(C)c2ccccc2)c2cccc(F)c2n1 | 140 | –
Cc1cc(F)ccc1Nc1nc(N(C)c2ccccc2)c2ccsc2n1 | 130 | –
CN(c1ccccc1)c1nc(N(C)c2ccccc2)c2sccc2n1 | 300 | –
Cc1cc(F)ccc1Nc1nc(N(C)c2ccccc2)c2cccc(OCCO)c2n1 | 100 | –
CCCC(=O)c1cnc2c(OC)cccc2c1Nc1ccccc1C | – | ED50 (Canis familiaris [7]): 0.26 µmol/kg; ED50 (Canis familiaris [8]): 1.6 µmol/kg
Cc1cc(F)ccc1Nc1nc(N(C)c2ccccc2)c2cc(OCCCN(C)C)ccc2n1 | 1100 | –
COc1cccc2c(N(C)c3ccccc3C)nc(Nc3ccc(F)cc3C)nc12 | 95 | –
CN/C(=N\CCSCc1nc[nH]c1C)NC#N [CIMETIDINE] | – | ED50 (Canis familiaris [7]): 1.7 µmol/kg; ED50 (Canis familiaris [8]): 8.5 µmol/kg
Cc1ccccc1Nc1nc(NCCO)nc2ccccc12 | 4600 | inhibition [5]: 21%
COc1ccc(N(C)c2nc(Nc3ccccc3C)[n+](C)c3ccccc23)cc1 | 28 | –

SMILES | IC50 [1] [nM] | further results
Cc1cc(F)ccc1Nc1nc2c(C)cccc2c2c1CCN2c1ccccc1C | 130 | –
Cc1cc(F)ccc1Nc1nc(N(C)c2ccccc2)c2cc(O)ccc2n1 | 18 | Inhibition (Canis familiaris [2]): 97%; Inhibition (Canis familiaris [3]): 0%; ED50 (Rattus norvegicus [9]): 1.5 µmol/kg
COc1ccc(Nc2nc(N(C)c3ccccc3)c3ccccc3n2)c(C)c1 | 360 | –
Cc1cc(F)ccc1Nc1nc(N(C)c2ccccc2)c2cccc(OCCCN(C)C)c2n1 | 36 | Inhibition (Canis familiaris [3]): 0%; inhibition [4]: 68%
Cc1ccccc1Nc1nc(N(C)c2ccccc2C)c2ccccc2n1 | 46 | inhibition [5]: 90%
CCNc1nc(Nc2ccccc2C)c2ccccc2n1 | 1390 | –
COc1cccc2c(Nc3ccccc3C)nc(N3CCCC3)nc12 | 30000 | inhibition [5]: 31%
Cc1cc(F)ccc1Nc1nc(N(C)c2ccccc2)c2cc(OCCN(C)C)ccc2n1 | 1300 | –
Cc1ccccc1Nc1nc(Nc2ccccc2)c2ccccc2n1 | 940 | –
Cc1cc(F)ccc1Nc1nc(N(C)c2ccccc2)c2sccc2n1 | 34 | Inhibition (Rattus norvegicus [10]): 49%
Cc1cc(F)ccc1Nc1nc(N(C)c2ccccc2)c2cccc(OCCCN3CCOCC3)c2n1 | 50 | Inhibition (Canis familiaris [3]): 0%; inhibition [4]: 73%
Cc1ccccc1Nc1nc(N(C)c2ccc(O)cc2)c2ccccc2n1 | 19 | –
Cc1cc(O)ccc1Nc1nc(N(C)c2ccccc2)c2ccccc2n1 | 1070 | inhibition [4]: 23%
Cc1ccccc1Nc1nc(N(C)c2ccccc2C)nc2ccccc12 | 2000 | inhibition [5]: 27%
COc1ccc2nc(Nc3ccc(F)cc3C)nc(N(C)c3ccccc3)c2c1 | 250 | Inhibition (Rattus norvegicus [6]): 27%
CN(c1ccccc1)c1nc(N(C)c2ccccc2)c2ccccc2n1 | 67 | Inhibition (Canis familiaris [11]): 73%; Inhibition (Canis familiaris [12]): 2%; ED50 (Rattus norvegicus [9]): 2.81 µmol/kg
Cc1ccccc1Nc1nc(N(C)c2ccccc2)c2ccsc2n1 | 510 | –
COc1cccc2c(Nc3ccccc3C)nc(NCc3ccccc3)nc12 | 2000 | –
COc1cccc2c(Nc3ccccc3C)nc(Nc3ccccc3C)nc12 | 2500 | –
CN(c1ccccc1)c1nc(N(C)c2ccccc2)c2ccsc2n1 | 1300 | Inhibition (Rattus norvegicus [10]): 14%
CN(c1ccccc1)c1nc(Nc2ccccc2)nc2ccccc12 | 65 | ED50 (Rattus norvegicus [9]): 2.35 µmol/kg
COc1cccc2c(N(C)c3ccccc3)nc(N(C)c3ccccc3)nc12 | 74 | –
COc1cccc2c(Nc3ccccc3C)nc(N(C)C)nc12 | 16000 | inhibition [5]: 37%

SMILES | IC50 [1] [nM] | further results
Cc1ccccc1Nc1nc(N(C)c2ccccc2)c2cccc(O)c2n1 | 260 | –
COc1cccc2c(Nc3ccccc3C)nc(NCCc3ccccc3)nc12 | 3200 | –
Cc1ccccc1Nc1nc(N)nc2ccccc12 | 1320 | ED50 (Rattus norvegicus [9]): 48 µmol/kg
Cc1ccccc1Nc1nc(N(C)c2ccccc2)c2ccccc2n1 | 22 | Inhibition (Canis familiaris [11]): 74%; inhibition [5]: 79%; Inhibition (Canis familiaris [12]): 0%
Cc1cc(F)ccc1Nc1nc(N(C)c2ccccc2)c2cccc(O)c2n1 | 170 | –
Cc1ccccc1Nc1nc(N)nc2c(C)cccc12 | 240 | inhibition [5]: 48%
CN(c1ccccc1)c1nc(N)nc2ccccc12 | 3300 | inhibition [5]: 17%
COc1ccc(N(C)c2nc(Nc3ccccc3C)nc3ccccc23)cc1 | 34 | inhibition [5]: 60%; Inhibition (Canis familiaris [12]): 12%
Cc1ccccc1Nc1nc(N(C)c2ccc(F)cc2)c2ccccc2n1 | 120 | Inhibition (Rattus norvegicus [10]): 62%
COc1cccc2c(Nc3ccccc3C)ncnc12 | 11600 | inhibition [5]: 30%
COc1ccc2nc(Nc3ccccc3C)nc(N(C)c3ccccc3)c2c1 | 510 | inhibition [4]: 46%
Cc1ccccc1Nc1nc(Nc2ccccc2C)c2ccccc2n1 | 600 | –
Cc1ccccc1Nc1nc(NCc2ccccc2)nc2ccccc12 | 510 | –
CCN(c1ccccc1)c1nc(Nc2ccccc2C)nc2ccccc12 | 320 | inhibition [5]: 59%
COc1cccc2c(Nc3ccccc3C)nc(NCc3ccco3)nc12 | 1900 | –
COc1cccc2c(N(C)c3ccccc3C)nc(Nc3ccccc3C)nc12 | 100 | inhibition [4]: 93%
COc1ccc(Nc2nc(N(C)c3ccccc3)c3sccc3n2)c(C)c1 | 340 | –
Cc1cc(F)ccc1Nc1nc(N(C)c2ccccc2)c2ccccc2n1 | 21 | Inhibition (Canis familiaris [2]): 79%; Inhibition (Canis familiaris [3]): 0%; ED50 (Rattus norvegicus [9]): 1.94 µmol/kg
Cc1ccccc1Nc1nc(Nc2ccccc2)c2ccsc2n1 | – | inhibition [13]: 27%
Cc1ccccc1Nc1nc(N(C)c2ccccc2)c2cc(O)ccc2n1 | 24 | –
Cc1ccccc1Nc1nc(Nc2ccccc2C)c2ccsc2n1 | – | inhibition [13]: 27%

From ChEMBL document CHEMBL1128472, “Reversible inhibitors of the gastric (H+/K+)-ATPase. 5. Substituted 2,4-diaminoquinazolines and thienopyrimidines” (J Med Chem, 1995)
